Compound activity (PubChem)
This is one part of a sample in which hits are shown more often than they occur.
T cruzi repl: inhibitors of intracellular T. cruzi growth, primary screen, luminescence, NIH3T3 host cells | T. cruzi beta-gal in NIH3T3, 90 h | inhibition, % (no concentration beside the values) | 300,000 compounds, 1.4% hits | AID 1885, 2009;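 active means mean inhibition across valid replicates above about 55%, limit read from the data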;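 further: signal also drops with host cell toxicity which is not excluded here; higher percent means less beta-gal luminescence so fewer parasites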
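System – NIH/3T3 host cells with β-galactosidase reporter T. cruzi · Doses – single 50 nL compound addition per well in DMSO · Reagent – 5000 T. cruzi trypomastigotes/well · Medium – Low-serum DMEM with 2% FBS · Timing – ≥90 h infection period, 3 h prior cell attachment · Evaluation – parasite load inhibition, % · Technique – GalScreen luminescence, 60 min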
CHOP inhibitor: inhibitors of CHOP promoter induction, primary screen, cell-based, unfolded protein response, luciferase reporter; inhibition, % at 10 µM; 220,000 compounds, 3.8% hits; CHO-K1 CHOP-promoter luciferase, tunicamycin-induced, 15-18 h;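 active means compounds that reduced the stress-induced luciferase reporter signal by more than about 70% of percent inhibition, limit read from the data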
XBP1 UPR activ: activators of adaptive XBP1 UPR arm, primary screen, cell-based, CHO-XBP1 luciferase reporter, luminescence, uHTS; IRE1-XBP1 UPR activation; percent of tunicamycin response, DMSO as zero; activation, % at 20 µM; 330,000 compounds, 0.33% hits;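 active means versus positive control, 20 µM dose yields 30% or more activation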
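Material: IRE1-XBP1 luciferase reporter CHO line / Quantity: one thousand reporter cells per well / Buffer or medium: F12 with 10% serum / Compound: 20 µM single concentration, DMSO 1% / Times: 6 h treatment, 37 °C / Detection: Steady-Glo luciferase glow luminescence, 10 min after reagent addition / Benchmarks: tunicamycin high, DMSO low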
UPR CHOP act: activators of apoptotic CHOP UPR arm, primary screen, cell-based, CHO-CHOP luciferase reporter, luminescence, uHTS. UPR activation; percent of tunicamycin response over DMSO baseline. activation, % at 10 µM. 330,000 compounds, 0.34% hits. AID 449763, 2010;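 active means at 10 µM dose, activation of 40% or more, normalized to positive control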
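Test system: CHO-CHOP cells, stable luciferase reporter of PERK-eIF2a-CHOP signalling | Quantity: 500 CHO-CHOP cells per well | Buffer or medium: F12 plus 10% serum | Compound dosing: 10 µM single point, 0.5% DMSO | Schedule: 6 h compound treatment, 37 °C | Signal: Luciferase luminescence | Control set: Tunicamycin high control, DMSO low control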
Dynein transport: inhibitors of GR-EGFP nuclear translocation, primary screen, dynein cargo transport inhibitor project, imaging, high-content, 3617.4 mouse cells. test concentration mostly 20 µM; stimulated with dexamethasone, 1 µM; hits give low values. z-score, hits read low. 220,000 compounds, 0.47% hits;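 active means plate z-score of nuclear minus cytoplasmic receptor signal below a set negative limit, without overly bright fluorescence or cell loss, cut at about -3.5 in these data, passing the limit was not always enough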;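 further: z-score of nuclear minus cytoplasmic ring GR-EGFP intensity difference per well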
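Buffer or medium: tet-free, stripped-serum medium; Also added: dexamethasone, 1.0 µM final; Technique: high-content fluorescence imaging after fixation; Times: 48 h induction, 1 h compound, 30 min dex at 37 °C; Read-out: per-cell GR-EGFP intensity, nucleus versus surrounding cytoplasmic ring, well-averaged.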
L major viab: Leishmania major promastigote growth inhibition, primary screen; Leishmania major promastigotes, resazurin fluorescence viability; inhibition, % at 10 µM; 200,000 compounds, 9% hits; AID 1063, 2008; in the data active means inhibition above about 50%;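 further: promastigotes grown with compound for 44 hours at 28 °C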
A number is an active result; - = inactive; ? = inconclusive; . = no result shown.

SMILES	T cruzi repl	CHOP inhibitor	XBP1 UPR activ	UPR CHOP act	Dynein transport	L major viab
CCOc1ccc2[nH]c(=O)c(CN(CCN3CCCC3)C(=S)Nc3ccccc3OCC)cc2c1	-	-	-	-	-	98.1
Cc1ccc2cc(/C=C(\C#N)C(N)=O)c(N3CCCCC3)nc2c1	-	-	-	-	-	-
Cc1c(CN2CCN(CC(C)(C)C)C(CCO)C2)[nH]c2ccccc12 (configuration not stated)	-	.	-	-	.	.
Cc1ccc(C)c(NC(=O)c2cccc(Oc3ccc([N+](=O)[O-])cc3Cl)c2)c1	55.2	-	-	-	-	-
CC(C)CCN1CCN(C2CCN(c3ccc4c(c3)OCO4)CC2)CC1CCO (configuration not stated)	66.2	-	-	-	-	-
CCOc1ccccc1N1CCN(CC(O)COC2CCCc3ccccc32)CC1 (configuration not stated)	-	.	-	-	.	.
O=C(c1ccc2c3c(cccc13)CC2)C1CCCN(Cc2cccnc2)C1 (configuration not stated)	62	-	-	-	-	96
CN1CCN(NC(=O)Nc2cccc(Cl)c2Cl)CC1	57	-	-	-	-	-
Cn1ncc([N+](=O)[O-])c1C(=O)Nc1nc2ccccc2n1CCN1CCCCC1	-	-	-	-	-	-
O=C(Nc1sc2c(c1C(=O)NC1CC1)CCCCCC2)c1ccco1	-	96	-	-	-	-
COc1ccc(OCc2cc(-c3ccc(Cl)cc3)no2)cc1	-	-	-	-	-	-
COc1ccc(C(C(=O)NC2CCCC2)N(C(=O)c2ccoc2C)c2ccc(C)cc2)cc1 (configuration not stated)	-	-	-	-	-	-
Cc1ccc(N2CC(C(=O)Nc3nnc(SCCN4CCOCC4)s3)CC2=O)cc1 (configuration not stated)	-	.	-	-	.	.
Cc1ccc(S(=O)(=O)N2CCN(C(=O)COC(=O)/C=C/c3ccccc3[N+](=O)[O-])CC2)c(C)c1	-	.	-	-	.	.
CS(=O)(=O)Nc1cccc2cccnc12	.	-	-	-	-	80.3
Cc1ccc(S(=O)(=O)N2CCOCC2)cc1NC(=O)Cn1nc(C)c([N+](=O)[O-])c1C	-	.	-	-	.	.
O=C(N1CCOCC1)N1CCN(CC(O)COc2ccc3ccccc3c2)CC1 (configuration not stated)	-	-	-	-	-	-
C/C(=N\NC(=O)C1COc2ccccc2O1)c1ccccn1 (configuration not stated)	-	-	-	-	-	99.4
Cc1ccc(Nc2nc(-c3ccc(F)cc3)cs2)nc1	-	.	-	-	.	.
CCOc1cc(CNCCO)c(Cl)cc1OCC(=O)NCCc1ccccc1	-	-	-	-	-	91
Cc1ccc(S(=O)(=O)N(C)c2ccc(OCC(=O)Nc3nnc(C4CC4)s3)cc2)cc1	-	-	.	.	-	96
O=C(Nc1ccc(OC(F)F)cc1)c1cc(S(=O)(=O)N2CCCCC2)ccc1N1CCOCC1	.	.	-	-	.	.
Cc1cccc(Nc2nnc(SCC(=O)NC(=O)Nc3ccc4c(c3)OCCO4)s2)c1	-	-	-	-	-	-
COc1ccccc1N1C(C)=CC(=C(C#N)c2nc3ccccc3s2)C=C1C	?	-	-	-	-	52
N#Cc1c(NC(=O)c2ccc(Br)o2)n(-c2ccccc2)c2nc3ccccc3nc12	-	-	-	-	-	.
CCOc1ccc(OCCCC(=O)O)cc1	-	-	-	-	-	-
O=C(CNC(=O)c1ccco1)NCc1ccc2c(c1)OCO2	.	.	-	-	.	.
CCOC(=O)/C(C#N)=C/c1cc2ccccc2nc1N1CCCCC1	-	-	-	-	-	88
